54 compounds from ChEMBL document CHEMBL1125267, “Linear discriminant and multiple regression analyses of anticoccidial triazines” (1991) can be followed below.

The assay in a line: Minimum effective concentration (MEC) value was determined as a measure of anti-coccidial activity (MEC is expressed as mmol/kg of feed). The class given is functional. An outline of the steps:
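Dietary activity was graded by the lowest effective feed level, originally in ppm and converted to mmol/kg of feed. Where MEC was only bounded (>250 ppm or >500 ppm), it was assigned the next higher feed level.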
Compound `O=c1cnn(-c2ccc(S(=O)(=O)N3CCOCC3)c(Cl)c2)c(=O)[nH]1` came in with an MEC of 30 p.p.m.

As to `Cc1cc(-n2ncc(=O)[nH]c2=O)cc(C)c1S(=O)(=O)N1CCOCC1`, the MEC came out at 15 p.p.m.

Regarding `O=c1cnn(-c2cc(Cl)c(S(=O)(=O)N3CCOCC3)c(Cl)c2)c(=O)[nH]1`, the MEC came to 30 p.p.m.

`O=c1cnn(-c2cccc(Cl)c2)c(=O)[nH]1` had an MEC of 125 p.p.m.

For the compound `Cc1cc(C)cc(-n2ncc(=O)[nH]c2=O)c1`, the MEC is on record as 30 p.p.m.

`Cc1cc(Cl)cc(-n2ncc(=O)[nH]c2=O)c1` displayed an MEC of 15 p.p.m.

`O=c1cnn(-c2ccc(S(=O)(=O)c3ccc(Cl)cc3)cc2)c(=O)[nH]1` had an MEC of 4 p.p.m.

On to `Cc1cc(-n2ncc(=O)[nH]c2=O)cc(Cl)c1Sc1ccc(Cl)cc1`, for which the MEC is listed as 0.2 p.p.m.

`COc1c(Cl)cc(-n2ncc(=O)[nH]c2=O)cc1Cl` gave an MEC of 250 p.p.m.

The compound `O=c1cnn(-c2cc(Cl)c(S(=O)(=O)c3ccc(Cl)cc3)c(Cl)c2)c(=O)[nH]1` had an MEC of 0.5 p.p.m.

`O=c1cnn(-c2cc(Cl)cc(Cl)c2)c(=O)[nH]1` showed an MEC of 4 p.p.m.

Turning to `O=c1cnn(-c2ccccc2)c(=O)[nH]1`, the MEC is 500 p.p.m.

`O=c1cnn(-c2ccc(Sc3ccc(Cl)cc3)c(Cl)c2)c(=O)[nH]1` showed an MEC of 2 p.p.m.

In turn, `O=c1cnn(-c2cc(Cl)c(Sc3ccc(Cl)cc3)c(Cl)c2)c(=O)[nH]1` yielded an MEC of 0.2 p.p.m.

`O=c1cnn(-c2ccc(S(=O)(=O)c3ccc(Br)cc3)cc2)c(=O)[nH]1` yielded an MEC of 8 p.p.m.

On to `Cc1cc(-n2ncc(=O)[nH]c2=O)cc(C)c1S(=O)(=O)c1ccc(Cl)cc1`, for which the MEC came to 1 p.p.m.

For the compound `Cc1cc(-n2ncc(=O)[nH]c2=O)cc(C)c1[S+]([O-])c1ccc(Cl)cc1` (centres undefined), the MEC is recorded as 1 p.p.m.

`Cc1cc(-n2ncc(=O)[nH]c2=O)cc(Cl)c1S(=O)(=O)c1ccc(Cl)cc1`: the MEC was 8 p.p.m.

Compound `O=c1cnn(-c2ccc(S(=O)(=O)c3ccccc3)cc2)c(=O)[nH]1` returned an MEC of 30 p.p.m.

Consider `O=C(c1ccc(Cl)cc1)c1c(Cl)cc(-n2ncc(=O)[nH]c2=O)cc1Cl`, for which the MEC came out at 0.5 p.p.m.

The compound `CS(=O)(=O)c1ccc(-n2ncc(=O)[nH]c2=O)cc1` registered an MEC of 500 p.p.m.

In the case of `O=c1cnn(-c2ccc([N+](=O)[O-])cc2)c(=O)[nH]1`, the MEC is 250 p.p.m.

Compound `O=c1cnn(-c2ccc(Oc3ccccc3)cc2)c(=O)[nH]1` yielded an MEC of 500 p.p.m.

In the case of `O=c1cnn(-c2ccc(Oc3ccc(I)cc3)c(Cl)c2)c(=O)[nH]1`, the MEC amounted to 7.5 p.p.m.

Compound `CSc1ccc(Oc2ccc(-n3ncc(=O)[nH]c3=O)cc2C)cc1` returned an MEC of 2 p.p.m.

With `Cc1cc(-n2ncc(=O)[nH]c2=O)ccc1Oc1ccc(Br)cc1`, the MEC was 7.5 p.p.m.

`CSc1ccc(Oc2ccc(-n3ncc(=O)[nH]c3=O)cc2Cl)cc1` showed an MEC of 3.8 p.p.m.

Take `CC(=O)c1ccc(Sc2c(C)cc(-n3ncc(=O)[nH]c3=O)cc2Cl)cc1`: the MEC was 0.25 p.p.m.

`O=c1cnn(-c2ccc(Oc3ccc4cc(Br)ccc4c3)c(Cl)c2)c(=O)[nH]1` showed an MEC of 7.5 p.p.m.

`O=c1cnn(-c2ccc(Sc3ccc4ccccc4c3)c(Cl)c2)c(=O)[nH]1` had an MEC of 125 p.p.m.

Regarding `CSc1ccc(Oc2c(C)cc(-n3ncc(=O)[nH]c3=O)cc2C)cc1`, the MEC was found to be 2 p.p.m.

`COc1cc(-n2ncc(=O)[nH]c2=O)cc(OC)c1OC`: the MEC is recorded as 1000 p.p.m.

Turning to `CC(=O)c1ccc(Oc2c(C)cc(-n3ncc(=O)[nH]c3=O)cc2Cl)cc1`, the MEC amounted to 2 p.p.m.

On to `Cc1cc(-n2ncc(=O)[nH]c2=O)ccc1Oc1ccc(Cl)cc1Cl`, for which the MEC stood at 7.5 p.p.m.

Turning to `Cc1cc(-n2ncc(=O)[nH]c2=O)ccc1Oc1ccc(Cl)cc1`, the MEC worked out at 60 p.p.m.

As to `O=c1cnn(-c2cccc(C(F)(F)F)c2)c(=O)[nH]1`, the MEC came out at 30 p.p.m.

Compound `Cc1cc(-n2ncc(=O)[nH]c2=O)cc(Cl)c1Oc1ccc(Cl)cc1` gave an MEC of 3.8 p.p.m.

Regarding `CSc1ccc(Oc2c(C)cc(-n3ncc(=O)[nH]c3=O)cc2C)cc1C`, the MEC stood at 2 p.p.m.

For `Cc1cc(-n2ncc(=O)[nH]c2=O)ccc1Oc1ccc(S(C)(=O)=O)cc1`, the MEC came out at 4 p.p.m.

For the compound `Cc1cc(-n2ncc(=O)[nH]c2=O)cc(Cl)c1Oc1ccc(C(C)O)cc1` (centres undefined), the MEC is listed as 2 p.p.m.

`CCN(C)S(=O)(=O)c1ccc(Oc2c(C)cc(-n3ncc(=O)[nH]c3=O)cc2Cl)c(Cl)c1` gave an MEC of 3.8 p.p.m.

Regarding `Cc1cc(-n2ncc(=O)[nH]c2=O)cc(Cl)c1Oc1ccc(S(=O)(=O)NC2CC2)cc1Cl`, the MEC came to 15 p.p.m.

In turn, `O=c1cnn(-c2cc(Cl)c(Cc3ccc(Cl)cc3)c(Cl)c2)c(=O)[nH]1` showed an MEC of 0.25 p.p.m.

`O=c1cnn(-c2ccc(Oc3ccc(Cl)cc3Cl)c(Cl)c2)c(=O)[nH]1` yielded an MEC of 7.5 p.p.m.

The compound `O=c1cnn(-c2ccc(F)c(C(F)(F)F)c2)c(=O)[nH]1` registered an MEC of 15 p.p.m.

`N#Cc1cccc(-n2ncc(=O)[nH]c2=O)c1` had an MEC of 30 p.p.m.

Compound `O=c1cnn(-c2ccc(Cc3ccc(Cl)cc3)c(Cl)c2)c(=O)[nH]1` gave an MEC of 8 p.p.m.

Regarding `COc1cc(OC)cc(-n2ncc(=O)[nH]c2=O)c1`, the MEC amounted to 500 p.p.m.

`O=c1cnn(-c2ccc(Br)c(C(F)(F)F)c2)c(=O)[nH]1` yielded an MEC of 15 p.p.m.

Compound `O=c1cnn(-c2ccc(C(O)c3ccc(Cl)cc3)c(Cl)c2)c(=O)[nH]1` (centres undefined) registered an MEC of 2 p.p.m.

For `Cc1cc(-n2ncc(=O)[nH]c2=O)cc(C)c1C(=O)c1ccc(Cl)cc1`, the MEC is recorded as 15 p.p.m.

In the case of `Cc1cc(-n2ncc(=O)[nH]c2=O)ccc1C(O)c1ccccc1` (centres undefined), the MEC came out at 30 p.p.m.

Regarding `N#CC(c1ccc(Cl)cc1)c1c(Cl)cc(-n2ncc(=O)[nH]c2=O)cc1Cl` (centres undefined) [DICLAZURIL], the MEC is listed as 0.1 p.p.m.

In turn, `Cc1cc(-n2ncc(=O)[nH]c2=O)cc(C)c1Sc1ccc(Cl)cc1` [TIAZURIL] returned an MEC of 0.5 p.p.m.
